Data as given in ChEMBL document CHEMBL1153746, “Mansouramycins A-D, cytotoxic isoquinolinequinones from a marine streptomycete” (J Nat Prod, 2009).

Experiments:
[1] = Cytotoxicity against human GXF251L cells after 4 days by propidium iodide assay; type: functional, cell-based; settings: GXF 251L, 96 h
Procedure, shortened: (§1)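 Monolayer cell proliferation assay across a panel of up to 36 human tumour lines covering 14 solid tumour types. Lines came either from patient tumours grown as subcutaneous xenografts in NMRI nu/nu mice or from culture collections (ATCC, NCI, DSMZ). Potency is given as IC50.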

[2] = tested on: SF-268; test: Cytotoxicity against human SF268 cells after 4 days by propidium iodide assay; type: functional, cell-based; settings: SF-268, 96 h; procedure, shortened: as §1
[3] = Cytotoxicity against human 276L cells after 4 days by propidium iodide assay; type: functional, cell-based; settings: 96 h; procedure, shortened: as §1
[4] = Cytotoxicity against human 899L cells after 4 days by propidium iodide assay; type: functional, cell-based; settings: 96 h; procedure, shortened: as §1
[5] = tested on: HCT-116; test: Cytotoxicity against human HCT116 cells after 4 days by propidium iodide assay; type: functional, cell-based; settings: HCT-116, 96 h; procedure, shortened: as §1
[6] = Cytotoxicity against human RXF 486L cells after 4 days by propidium iodide assay; type: functional, cell-based; settings: 96 h; procedure, shortened: as §1
[7] = tested on: LNCaP; test: Cytotoxicity against human LNCAP cells after 4 days by propidium iodide assay; type: functional, cell-based; settings: 96 h; procedure, shortened: as §1
[8] = Cytotoxicity against human UXF 1138L cells after 4 days by propidium iodide assay; type: functional, cell-based; settings: 96 h; procedure, shortened: as §1
[9] = Cytotoxicity against human RXF 944L cells after 4 days by propidium iodide assay; type: functional, cell-based; settings: 96 h; procedure, shortened: as §1
[10] = Cytotoxicity against human 629L cells after 4 days by propidium iodide assay; type: functional, cell-based; settings: 96 h; procedure, shortened: as §1
[11] = Cytotoxicity against human 289L cells after 4 days by propidium iodide assay; type: functional, cell-based; settings: 96 h; procedure, shortened: as §1
[12] = tested on: PANC-1; test: Cytotoxicity against human PANC1 cells after 4 days by propidium iodide assay; type: functional, cell-based; settings: PANC-1, 96 h; procedure, shortened: as §1
[13] = Cytotoxicity against human BXF T24 cells after 4 days by propidium iodide assay; type: functional, cell-based; settings: T-24, 96 h; procedure, shortened: as §1
[14] = Cytotoxicity against human LXFL 529L cells after 4 days by propidium iodide assay; type: functional, cell-based; settings: 96 h; procedure, shortened: as §1
[15] = Cytotoxicity against human 1218L cells after 4 days by propidium iodide assay; type: functional, cell-based; settings: 96 h; procedure, shortened: as §1
[16] = tested on: DU-145; test: Cytotoxicity against human DU145 cells after 4 days by propidium iodide assay; type: functional, cell-based; settings: DU-145, 96 h; procedure, shortened: as §1
[17] = Cytotoxicity against human 514L cells after 4 days by propidium iodide assay; type: functional, cell-based; settings: 96 h; procedure, shortened: as §1
[18] = Cytotoxicity against human 1752L cells after 4 days by propidium iodide assay; type: functional, cell-based; settings: 96 h; procedure, shortened: as §1
[19] = tested on: HT-29; test: Cytotoxicity against human HT-29 cells after 4 days by propidium iodide assay; type: functional, cell-based; settings: HT-29, 96 h; procedure, shortened: as §1
[20] = Cytotoxicity against human 526L cells after 4 days by propidium iodide assay; type: functional, cell-based; settings: 96 h; procedure, shortened: as §1
[21] = Cytotoxicity against human 498NL cells after 4 days by propidium iodide assay; type: functional, cell-based; settings: 96 h; procedure, shortened: as §1
[22] = Cytotoxicity against human MAXF 401NL cells after 4 days by propidium iodide assay; type: functional, cell-based; settings: 96 h; procedure, shortened: as §1
[23] = Cytotoxicity against human 536L cells after 4 days by propidium iodide assay; type: functional, cell-based; settings: 96 h; procedure, shortened: as §1
[24] = tested on: NCI-H460; test: Cytotoxicity against human H460 cells after 4 days by propidium iodide assay; type: functional, cell-based; settings: NCI-H460, 96 h; procedure, shortened: as §1
[25] = Cytotoxicity against human 1781L cells after 4 days by propidium iodide assay; type: functional, cell-based; settings: 96 h; procedure, shortened: as §1
[26] = Cytotoxicity against human 520L cells after 4 days by propidium iodide assay; type: functional, cell-based; settings: 96 h; procedure, shortened: as §1
[27] = tested on: OVCAR-3; test: Cytotoxicity against human OVCAR-3 cells after 4 days by propidium iodide assay; type: functional, cell-based; settings: OVCAR-3, 96 h; procedure, shortened: as §1
[28] = Cytotoxicity against human PC3M cells after 4 days by propidium iodide assay; type: functional, cell-based; settings: PC-3M, 96 h; procedure, shortened: as §1
[29] = Cytotoxicity against human 1619L cells after 4 days by propidium iodide assay; type: functional, cell-based; settings: 96 h; procedure, shortened: as §1
[30] = Cytotoxicity against human 1121L cells after 4 days by propidium iodide assay; type: functional, cell-based; settings: 96 h; procedure, shortened: as §1
[31] = Cytotoxicity against human 393NL cells after 4 days by propidium iodide assay; type: functional, cell-based; settings: 96 h; procedure, shortened: as §1
[32] = Cytotoxicity against human 1657L cells after 4 days by propidium iodide assay; type: functional, cell-based; settings: 96 h; procedure, shortened: as §1
[33] = Cytotoxicity against human 394NL cells after 4 days by propidium iodide assay; type: functional, cell-based; settings: 96 h; procedure, shortened: as §1
[34] = tested on: MCF7; test: Cytotoxicity against human MCF7 cells after 4 days by propidium iodide assay; type: functional, cell-based; settings: MCF7, 96 h; procedure, shortened: as §1
[35] = tested on: CWR22R; test: Cytotoxicity against human 22Rv1 cells after 4 days by propidium iodide assay; type: functional, cell-based; settings: 22Rv1, 96 h; procedure, shortened: as §1
[36] = Cytotoxicity against human MEXF 462NL cells after 4 days by propidium iodide assay; type: functional, cell-based; settings: 96 h; procedure, shortened: as §1
[37] = tested on: Chlorella vulgaris; test: Antialgal activity against Chlorella vulgaris at […] by agar diffusion test; type: functional
[38] = tested on: Staphylococcus aureus; test: Antibacterial activity against Staphylococcus aureus at […] by agar diffusion test; type: functional
[39] = tested on: Streptomyces viridochromogenes; test: Antibacterial activity against Streptomyces viridochromogenes at […] by agar diffusion test; type: functional
[40] = tested on: Rhizomucor miehei; test: Antifungal activity against Mucor miehei at […] by agar diffusion test; type: functional
[41] = tested on: Chlorella sorokiniana; test: Antialgal activity against Chlorella sorokiniana at […] by agar diffusion test; type: functional
[42] = tested on: Desmodesmus subspicatus; test: Antialgal activity against Scenedesmus subspicatus at […] by agar diffusion test; type: functional
[43] = tested on: Escherichia coli; test: Antibacterial activity against Escherichia coli at […] by agar diffusion test; type: functional
[44] = tested on: Candida albicans; test: Antifungal activity against Candida albicans at […] by agar diffusion test; type: functional
[45] = tested on: Bacillus subtilis; test: Antibacterial activity against Bacillus subtilis at […] by agar diffusion test; type: functional
[46] = in the assay text read “MTT assay” for “propidium iodide assay”

In the case of `CNC1=CC(=O)c2cc(C(=O)OC)ncc2C1=O`, the IC50 [1] is reported as 0.167 µM, the IC50 [2] is reported as 0.008 µM and the IC50 [3] is reported as 8 nM. The IC50 [4] was 0.134 µM, the IC50 [5] was 0.114 µM and the IC50 [6] was 1.65 µM. The IC50 [7] was 1.43 µM, the IC50 [8] was 0.012 µM and the IC50 [9] was 0.02 µM. The IC50 [10] was 16 nM, the IC50 [11] was 0.13 µM and the IC50 [12] was 0.549 µM. It also gave an IC50 [13] of 0.008 µM, an IC50 [14] of 0.089 µM and an IC50 [15] of 0.134 µM. For the same molecule, the IC50 [16] was 992 nM, the IC50 [17] was 12 nM and the IC50 [18] was 0.13 µM. For the same molecule, the IC50 [19] was 146 nM, the IC50 [20] was 0.11 µM and the IC50 [21] was 0.13 µM. The IC50 [22] was 0.195 µM, the IC50 [23] was 146 nM and the IC50 [24] was 0.134 µM. It also gave an IC50 [25] of 0.114 µM, an IC50 [26] of 12 nM and an IC50 [27] of 0.012 µM. It also gave an IC50 [28] of 0.215 µM, an IC50 [29] of 0.045 µM and an IC50 [30] of 0.15 µM. For the same molecule, the IC50 [31] was 0.122 µM, the IC50 [32] was 0.061 µM and the IC50 [33] was 0.106 µM. For the same molecule, the IC50 [34] was 12 nM, the IC50 [35] was 0.671 µM and the IC50 [36] was 0.179 µM.

For `CNC1=CC(=O)c2c(cnc(C)c2C)C1=O` [MANSOURAMYCIN A], the IC50 [1] was 31.9 µM, the IC50 [2] was 14.4 µM and the IC50 [3] was 2440 nM. For the same molecule, the IC50 [4, 46] was 34.9 µM, the IC50 [5] was 9.11 µM and the IC50 [6] was 59.1 µM. The IC50 [7] was 21.7 µM, the IC50 [8, 46] was 18 µM and the IC50 [9] was 18.1 µM. The “diameter of the inhibition zone (DIZ)” value [37] was 22 mm, the IC50 [10] was 4100 nM and the IC50 [11] was 19.1 µM. The IC50 [12] was 26.8 µM, the IC50 [13] was 12.6 µM and the IC50 [14] was 12.4 µM. For the same molecule, the IC50 [15] was 28.2 µM, the IC50 [16] was 1250 nM and the IC50 [17] was 2600 nM. For the same molecule, the IC50 [18] was 46.3 µM, the IC50 [19] was 4630 nM and the IC50 [20] was 19 µM. It also gave an IC50 [21] of 14.4 µM, an IC50 [22] of 47.8 µM and an IC50 [23] of 710 nM. The IC50 [24] was 7.11 µM, the IC50 [25] was 16.4 µM and the IC50 [26, 46] was 5450 nM. The IC50 [27, 46] was 32.3 µM, the “diameter of the inhibition zone (DIZ)” value [38] was 12 mm and the IC50 [28] was 32.6 µM. The IC50 [29, 46] was 13.2 µM, the IC50 [30] was 27.1 µM and the IC50 [31] was 18.7 µM. For the same molecule, the “diameter of the inhibition zone (DIZ)” value [39] was 0 mm, the IC50 [32, 46] was 26 µM and the “diameter of the inhibition zone (DIZ)” value [40] was 0 mm. For the same molecule, the IC50 [33] was 15.6 µM, the “diameter of the inhibition zone (DIZ)” value [41] was 17 mm and the “diameter of the inhibition zone (DIZ)” value [42] was 25 mm. The IC50 [34] was 2340 nM, the “diameter of the inhibition zone (DIZ)” value [43] was 10 mm and the IC50 [35] was 21.7 µM. For the same molecule, the “diameter of the inhibition zone (DIZ)” value [44] was 0 mm, the “diameter of the inhibition zone (DIZ)” value [45] was 10 mm and the IC50 [36] was 49.9 µM.

For `O=S(=O)(O)O.Oc1cccc2cccnc12` [QUINOSOL], the “diameter of the inhibition zone (DIZ)” value [37] was 25 mm, the “diameter of the inhibition zone (DIZ)” value [38] was 20 mm and the “diameter of the inhibition zone (DIZ)” value [39] was 0 mm. For the same molecule, the “diameter of the inhibition zone (DIZ)” value [40] was 30 mm, the “diameter of the inhibition zone (DIZ)” value [41] was 28 mm and the “diameter of the inhibition zone (DIZ)” value [42] was 27 mm. For the same molecule, the “diameter of the inhibition zone (DIZ)” value [43] was 15 mm, the “diameter of the inhibition zone (DIZ)” value [44] was 11 mm and the “diameter of the inhibition zone (DIZ)” value [45] was 15 mm.
